Series [1] has as its target T1, Potassium voltage-gated channel subfamily A member 3 (Homo sapiens, UniProt P22001). In words: Inhibition of cloned Kv1.3 channel expressed in mammalian cells at 2 uM by whole cell patch clamp assay. It counts as cell-based. An outline of the steps: (§1)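 Whole-cell patch clamp recording, n ≥ 2 individual experiments per compound concentration using different cells. Dose–response curves used four or more concentrations.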
For orientation: The patch-clamp technique gives a direct electrical read-out from membranes.

Series [2] addresses T1, Potassium voltage-gated channel subfamily A member 3. In words: Inhibition of cloned Kv1.3 channel expressed in mammalian cells by whole cell patch clamp assay. Format: cell-based. The procedure, abridged: as §1
Series [3] relates to HaCaT. Description: Inhibition of human HaCaT cell proliferation after 48 hrs. It counts as functional, cell-based. An outline of the steps:
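HaCaT keratinocytes were seeded in KBM/10% FCS and held 24 h at 37 °C. Compounds diluted in KBM/FCS (final 1% DMSO) were added in triplicate and incubated 48 h.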

Another series has as its system Mus musculus. In words: Antiinflammatory activity against oxazolone-induced delayed type hypersensitivity in mouse assessed as reduction in ear swelling at 1%, topically applied 30 mins post oxazolone challenge. Format: functional. Details: scale not given: the % may be the effect or the level left. The procedure, abridged: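 Mouse DTH ear-swelling model with oxazolone sensitization and challenge. A single topical dose at 1% in ethanol–DMSO 4:1 was applied 30 min after challenge. The read-out was ear swelling relative to a vehicle-treated group. Protopic (0.1%) served as positive control. Values are means of n = 5 animals per group.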

The nature of series [4]: (§2) Cytotoxicity against human HaCaT cells. As to conditions: HaCaT cells, read-out: LD50 (the source's name). Format: cell-based.
Series [5] is described as follows: Cytotoxicity against human effector memory T cells of PBMC. Conditions: effector memory T cells from PBMC, read-out: LD50 (the source's name). Format: cell-based, T-cell.
In series [6] the target is T1, Potassium voltage-gated channel subfamily A member 3. In words: Inhibition of cloned Kv1.3 channel expressed in mammalian cells at 20 uM by whole cell patch clamp assay.
For series [7], the target named is Intermediate conductance calcium-activated potassium channel protein 4 (Homo sapiens, UniProt O15554). Description: Inhibition of human cloned IK1 expressed in african green monkey COS7 cells by whole cell patch clamp assay. Format: cell-based, COS-7.
In series [8] the test system is PBMC. Description: Immunosuppressant activity in human effector memory T cells of PBMC assessed as inhibition of anti-CD3 antibody-induced cell proliferation by ELISA in presence of 5 uM Kv1.3-blocker PAP1. Format: functional, cell-based. The procedure, abridged: (§3)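 T_EM fraction of PBMCs stimulated with anti-CD3 antibody; proliferation dose–response curves for one channel blocker were run against a fixed background of a blocker of the other channel (IK-1 blocker, or 5 µM PAP-1 for Kv1.3). The read-out was EC50.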
On the technique in general: ELISA stands for enzyme-linked immunosorbent assay.

Series [9] relates to PBMC. In words: Immunosuppressant activity in human effector memory T cells of PBMC assessed as inhibition of anti-CD3 antibody-induced cell proliferation by ELISA. Format: functional, cell-based.
Series [10] has as its system HaCaT. Description: Cytotoxicity against human HaCaT cells up to 50 uM. Format: cell-based.
Series [11] is described as follows: Cytotoxicity against human effector memory T cells of PBMC up to 50 uM. It counts as cell-based.
Series [12] deals with HaCaT. Described as §2. Format: cell-based. As to conditions: hacat.
In series [13] the target is T1, Potassium voltage-gated channel subfamily A member 3. In words: Inhibition of cloned Kv1.3 channel expressed in mammalian cells at 20 uM by whole cell patch clamp assay. It counts as cell-based. The procedure, abridged:
as §1

In series [14] the test system is PBMC. In words: Immunosuppressant activity in human effector memory T cells of PBMC assessed as inhibition of anti-CD3 antibody-induced cell proliferation by ELISA in presence of 5 uM IK1-blocker TRAM34. Format: functional, cell-based. An outline of the steps: as §3
Series [15] deals with PBMC. Description: Immunosuppressant activity in human effector memory T cells of PBMC assessed as inhibition of anti-CD3 antibody-induced cell proliferation by ELISA in presence of 5 uM IK1-blocker 5-(4-Chloro-benzenesulfonyl)-5,6-dihydro-dibenzo[b,d]azepin-7-one. Format: functional, cell-based. An outline of the steps:
as §3

For series [16], the system named is PBMC. In words: Immunosuppressant activity in human effector memory T cells of PBMC assessed as inhibition of anti-CD3 antibody-induced cell proliferation by ELISA in presence of 5 uM IK1-blocker 5-(Toluene-4-sulfonyl)-5,6-dihydro-dibenzo[b,d]azepin-7-one. Format: functional, cell-based. The procedure, abridged: as §3
In series [17] the test system is PBMC. Description: Immunosuppressant activity in human effector memory T cells of PBMC assessed as inhibition of anti-CD3 antibody-induced cell proliferation by ELISA in presence of 16.7 uM IK1-blocker 5-(4-Chloro-benzenesulfonyl)-5,6-dihydro-dibenzo[b,d]azepin-7-one. It counts as functional, cell-based. An outline of the steps: as §3

Active and inactive are the calls of the source. The rule behind the calls is not given here. Where only a bound is given, the exact number is not on record here.

T1 sequence (P22001 whole entry): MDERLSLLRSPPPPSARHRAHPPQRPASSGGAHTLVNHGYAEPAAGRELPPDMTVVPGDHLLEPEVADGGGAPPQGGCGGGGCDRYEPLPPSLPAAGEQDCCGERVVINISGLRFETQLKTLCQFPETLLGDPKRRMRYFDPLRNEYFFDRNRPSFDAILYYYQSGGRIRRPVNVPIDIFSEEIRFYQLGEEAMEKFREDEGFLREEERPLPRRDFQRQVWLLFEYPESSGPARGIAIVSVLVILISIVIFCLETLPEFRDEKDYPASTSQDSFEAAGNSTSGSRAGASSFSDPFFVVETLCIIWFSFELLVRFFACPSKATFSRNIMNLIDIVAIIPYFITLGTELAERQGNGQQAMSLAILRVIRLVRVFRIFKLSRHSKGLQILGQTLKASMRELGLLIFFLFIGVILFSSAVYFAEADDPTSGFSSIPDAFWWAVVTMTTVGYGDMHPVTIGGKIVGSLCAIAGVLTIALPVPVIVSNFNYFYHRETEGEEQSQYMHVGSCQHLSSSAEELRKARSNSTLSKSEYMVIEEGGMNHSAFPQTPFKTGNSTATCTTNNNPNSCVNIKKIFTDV
Chain of Intermediate conductance calcium-activated potassium channel protein 4 (O15554 whole entry): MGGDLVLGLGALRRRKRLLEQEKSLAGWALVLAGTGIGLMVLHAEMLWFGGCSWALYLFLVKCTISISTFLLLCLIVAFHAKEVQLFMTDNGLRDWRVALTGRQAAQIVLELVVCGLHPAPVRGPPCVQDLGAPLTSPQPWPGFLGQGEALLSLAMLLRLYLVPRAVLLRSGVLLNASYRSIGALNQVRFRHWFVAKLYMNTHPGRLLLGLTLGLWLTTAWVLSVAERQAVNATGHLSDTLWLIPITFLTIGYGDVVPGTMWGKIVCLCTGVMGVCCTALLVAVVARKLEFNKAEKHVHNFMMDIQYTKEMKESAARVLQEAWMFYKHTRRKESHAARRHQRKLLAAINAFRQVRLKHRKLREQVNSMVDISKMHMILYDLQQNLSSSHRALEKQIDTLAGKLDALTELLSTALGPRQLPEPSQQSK

For the compound `O=C(c1ccc2c(c1)OCO2)C1c2ccccc2-c2ccccc2N1C(=O)c1ccco1` (configuration not stated), the inhibition in series [1] was found to be 8%.
In [2], `Clc1ccccc1C(c1ccccc1)(c1ccccc1)n1ccnc1` [CLOTRIMAZOLE] had an IC50 of 6 µM. This compound yielded an EC50 with HaCaT [3] of 15 µM. For the same compound, the Activity with Mus musculus was 20%. Further, the CC50 in [4] and in series [5] was 40 µM in each case.
In [6], `O=c1[nH]c2ccccc2c2ccccc12` had an inhibition of 12%.
With `O=C1CN(C(=O)c2cccc(Cl)c2)c2ccccc2-c2ccccc21`, the values for the IC50 in series [2] and in series [7] were 3.4 µM and 1.3 µM, respectively.
As for `COc1ccc(C(=O)C2c3ccccc3-c3ccccc3N2C(=O)c2ccco2)cc1` (configuration not stated), in series [1], the inhibition was determined as 13%.
The compound `O=C(CCc1ccccc1)C1c2ccccc2-c2ccccc2N1C(=O)c1ccco1` (configuration not stated) returned an inhibition in series [1] of 15%.
On to `CCCC(C)C(=O)N1c2ccccc2-c2ccccc2C1c1cccs1` (configuration not stated), for which the IC50 in series [2] is < 2 µM. This compound also yielded an inhibition in series [1] of 59%.
`O=C1CN(S(=O)(=O)c2cccc(Cl)c2)c2ccccc2-c2ccccc21`: half-maximal inhibition in series [2] (IC50) required 3.6 µM.
`O=C(O)C(=O)C1c2ccccc2-c2ccccc2N1C(=O)c1ccco1` (configuration not stated) had an inhibition in [1] of 41%.
In the case of `Clc1ccccc1C(c1ccccc1)(c1ccccc1)n1cccn1`, in series [2], half-maximal inhibition (IC50) was put at 5 µM. Also, the EC50 in the series with PBMC [8] was determined as 0.025 µM; with HaCaT [3], 40 µM. For the same compound, in the series with PBMC [9], the outcome was inactive.
For `O=C1CN(S(=O)(=O)c2ccc([N+](=O)[O-])cc2)c2ccccc2-c2ccccc21`, in series [2], the IC50 was > 10 µM.
`Cc1ccc(S(=O)(=O)N2CC(=O)c3ccccc3-c3ccccc32)cc1`: the IC50 amounted to 5.8 µM in [2] and 2.1 µM in series [7]. Moreover, the results for the concentration for a half-maximal effect (EC50) in the series on PBMC [8] and in the series with HaCaT [3] were 2.5 µM and 8.4 µM, respectively. Moreover, the Activity entry in the series with HaCaT [10] was “Non-toxic”; in the series on Mus musculus it was 20%; in [11], “Non-toxic”; in the series with HaCaT [12] it was “Non-toxic”. The outcome with PBMC [9] was inactive.
Compound `O=C(CCC1CCCC1)C1c2ccccc2-c2ccccc2N1C(=O)c1ccco1` (configuration not stated) came in with an inhibition in series [1] of 11%.
Compound `CC(=O)N1c2ccccc2-c2ccccc2C1c1c[nH]c2ccccc12` (configuration not stated) gave an IC50 in series [2] of 5 µM.
Turning to `O=C1CN(S(=O)(=O)c2cccs2)c2ccccc2-c2ccccc21`, the IC50 was 13 µM in [2] and 2.4 µM in [7].
Compound `O=C(c1cc(F)ccc1F)N1c2ccccc2-c2ccccc2C1c1cccs1` (configuration not stated) registered an inhibition in series [1] of 27%.
Take `O=c1c2ccccc2c2ccccc2n1CCn1cccc1`: the inhibition in series [6] and in [13] was 57% in each case. In the series on HaCaT [3], this compound showed an EC50 of 2.3 µM.
Take `O=C(c1ccc[nH]1)C1c2ccccc2-c2ccccc2N1C(=O)c1ccco1` (configuration not stated): the inhibition in series [1] was 15%.
Turning to `COc1cccc(C(=O)C2c3ccccc3-c3ccccc3N2C(=O)c2ccco2)c1` (configuration not stated), the inhibition in series [1] was determined as 30%.
`O=c1ccc2c(OCCCCOc3ccccc3)c3ccoc3cc2o1`: the EC50 was 0.43 µM with PBMC [14]; 25 µM in the series on PBMC [9]; 1.2 µM in the series with PBMC [15]; 0.4 µM in the series on PBMC [16]; 0.5 µM with PBMC [17]. Besides, the concentration for half-maximal inhibition (IC50) in [7] was 10 µM.
With `Cc1ccc(C(=O)N2CC(=O)c3ccccc3-c3ccccc32)cc1`, the IC50 was 4 µM in [2] and 16 µM in series [7].

What is called inhibition is the drop in the measured response relative to a control, in per cent. What is called IC50 is the midpoint of a concentration-inhibition curve. Broadly, the EC50 is the concentration that produces a half-maximal response.

These data come from ChEMBL document CHEMBL1137754, “Inhibitors of potassium channels KV1.3 and IK-1 as immunosuppressants” (Bioorg Med Chem Lett, 2009).
